Assay results published in ChEMBL document CHEMBL2331406, “In vitro activity of scorpiand-like azamacrocycle derivatives in promastigotes and intracellular amastigotes of Leishmania infantum and Leishmania braziliensis” (Eur J Med Chem, 2013).
Values belong to the molecule of their own block, whether it stands above or below them. Active and inactive are the calls of the source. No cut-off for these calls is given here.

Key:
[1] = Selectivity index, ratio of IC50 for mouse J774.2 cells to IC50 for amastigote form of Leishmania braziliensis MHOM/BR/1975/M2904 infected in J774.2 cells; format: toxicity, cell-based
How it was run: (§1)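 J774.2 macrophages in MEM + 2 mM glutamine + 20% inactivated FCS were infected with stationary-phase promastigotes (10:1) for 24 h at 37 °C, 5% CO2. After washing, compounds were added at […] for 72 h. Amastigote reduction was scored in methanol-fixed, Giemsa-stained preparations; IC50 by regression; triplicates. SI = J774.2 IC50 (72 h flow cytometry)/amastigote IC50; ratio is versus Glucantime SI.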

[2] = Selectivity index, ratio of IC50 for mouse J774.2 cells to IC50 for axenic amastigote form of Leishmania braziliensis MHOM/BR/1975/M2904; format: toxicity
How it was run: (§2)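 Axenic amastigotes obtained by 3-day promastigote transformation in supplemented M199 + 10% heat-inactivated FCS, pH 5.4, 37 °C. […] Host toxicity: J774.2, 72 h, PI/FDA flow cytometry. SI = macrophage IC50/axenic amastigote IC50; ratio is compound SI over Glucantime SI.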

[3] = Selectivity index, ratio of IC50 for mouse J774.2 cells to IC50 for promastigote form of Leishmania braziliensis MHOM/BR/1975/M2904; format: toxicity
Leishmania braziliensis [4] = test: Antileishmanial activity against amastigote form of Leishmania braziliensis MHOM/BR/1975/M2904 infected in J774.2 cells after 72 hrs by haemocytometric analysis; format: functional, cell-based, MHOM/BR/75/M2904
How it was run: (§3)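 J774.2 macrophages grown in MEM with 2 mM glutamine and 20% inactivated FCS at 37 °C in 5% CO2. Infected with stationary-phase promastigotes at 10:1 for 24 h, then washed free of non-phagocytosed parasites. Compounds at 1, 10, 25, 50 and 100 for 72 h. Amastigotes counted on methanol-fixed, Giemsa-stained preparations and % reduction taken vs untreated. IC50 by linear regression of Kc values; three separate determinations.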

Leishmania braziliensis [5] = test: Antileishmanial activity against axenic amastigote form of Leishmania braziliensis MHOM/BR/1975/M2904 after 72 hrs by haemocytometric analysis; format: functional, MHOM/BR/75/M2904
How it was run: (§4)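 Axenic amastigotes made by culturing promastigotes 3 days at 37 °C in M199 with 10% heat-inactivated FCS plus organic acids, amino acids, sucrose, bicarbonate, MES, haemin and gentamicin, pH 5.4. Compound effect counted in a Neubauer haemocytometer chamber. IC50 by linear regression of Kc values at 1, 10, 25, 50 and 100.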

[6] = Selectivity index, ratio of IC50 for mouse J774.2 cells to IC50 for amastigote form of Leishmania infantum MCAN/ES/2001/UCM-10 infected in J774.2 cells; format: toxicity, cell-based; how it was run: as §1
[7] = Selectivity index, ratio of IC50 for mouse J774.2 cells to IC50 for axenic amastigote form of Leishmania infantum MCAN/ES/2001/UCM-10; format: toxicity; how it was run: as §2
[8] = Selectivity index, ratio of IC50 for mouse J774.2 cells to IC50 for promastigote form of Leishmania infantum MCAN/ES/2001/UCM-10; format: toxicity
How it was run: (§5)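 J774.2 toxicity: 72 h at the same concentrations, viability by flow cytometry with propidium iodide/fluorescein diacetate; IC50 by linear regression. SI = macrophage IC50/parasite IC50; ratio is compound SI over Glucantime SI.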

Leishmania infantum [9] = test: Antileishmanial activity against promastigote form of Leishmania infantum MCAN/ES/2001/UCM-10 after 72 hrs by haemocytometric analysis; format: functional, organism-based
How it was run: (§6)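 Promastigotes grown at 28 °C in MTL medium with 10% inactivated FCS. Compounds in DMSO (0.1%), diluted in culture medium to 100, 50, 25, 10 and 1. Cells counted at 72 h in a Neubauer haemocytometric chamber. IC50 (50% inhibition) by linear regression of Kc values.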

Leishmania infantum [10] = test: Antileishmanial activity against axenic amastigote form of Leishmania infantum MCAN/ES/2001/UCM-10 after 72 hrs by haemocytometric analysis; format: functional, organism-based; how it was run: as §4
Leishmania infantum [11] = test: Antileishmanial activity against amastigote form of Leishmania infantum MCAN/ES/2001/UCM-10 infected in J774.2 cells after 72 hrs by haemocytometric analysis; format: functional, organism-based; how it was run: as §3
Leishmania braziliensis [12] = test: Antileishmanial activity against promastigote form of […] MHOM/BR/1975/M2904 infected in J774.2 cells assessed as inhibition of number of amastigotes per host cell at IC25 concentration incubated for 12 hrs followed by compound washout measured after 48 hrs by microscopic analysis; format: functional; settings: MHOM/BR/75/M2904
How it was run: (§7)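 J774.2 cells seeded at 1 × 10^4 cells/well on coverslips and cultured 2 days. Infected with promastigotes at 10:1 with drug at IC25 added immediately, for 12 h at 37 °C in 5% CO2. Parasites and drug washed out, then grown 10 days with washing and fresh medium every 48 h. On methanol-fixed, Giemsa-stained slides, % infected cells and amastigotes per infected cell scored from more than 200 host cells. Three determinations.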

Leishmania braziliensis [13] = test: Antileishmanial activity against promastigote form of […] Leishmania braziliensis MHOM/BR/1975/M2904 infected in J774.2 cells assessed as inhibition of infection in host cells at IC25 concentration incubated for 12 hrs […] by microscopic analysis; format: functional; settings: MHOM/BR/75/M2904
Leishmania infantum [14] = test: Antileishmanial activity against promastigote form of Leishmania infantum MCAN/ES/2001/UCM-10 infected in J774.2 cells assessed as inhibition of number of amastigotes per host cell at IC25 concentration incubated for 12 hrs followed by compound washout measured after 48 hrs by microscopic analysis; format: functional; how it was run: as §7
Leishmania infantum [15] = test: Antileishmanial activity against promastigote form of Leishmania infantum MCAN/ES/2001/UCM-10 infected in J774.2 cells assessed as inhibition of infection in host cells at IC25 concentration incubated for 12 hrs followed by compound washout measured after 48 hrs by microscopic analysis; format: functional; how it was run: as §7
[16] = Ratio of compound selectivity index to glucantime selectivity index for amastigote form of Leishmania braziliensis MHOM/BR/1975/M2904 infected in J774.2 cells over mouse J774.2 cells; how it was run: as §1
[17] = Ratio of compound selectivity index to glucantime selectivity index for axenic amastigote form of Leishmania braziliensis MHOM/BR/1975/M2904 over mouse J774.2 cells; how it was run: as §2
[18] = Ratio of compound selectivity index to glucantime selectivity index for promastigote form of Leishmania braziliensis MHOM/BR/1975/M2904 over mouse J774.2 cells
Leishmania braziliensis [19] = test: Antileishmanial activity against promastigote form of Leishmania braziliensis MHOM/BR/1975/M2904 after 72 hrs by haemocytometric analysis; format: functional; settings: MHOM/BR/75/M2904, 72 h; how it was run: as §6
[20] = Ratio of compound selectivity index to glucantime selectivity index for amastigote form of Leishmania infantum MCAN/ES/2001/UCM-10 infected in J774.2 cells over mouse J774.2 cells; how it was run: as §1
[21] = Ratio of compound selectivity index to glucantime selectivity index for axenic amastigote form of Leishmania infantum MCAN/ES/2001/UCM-10 over mouse J774.2 cells; how it was run: as §2
[22] = Ratio of compound selectivity index to glucantime selectivity index for promastigote form of Leishmania infantum MCAN/ES/2001/UCM-10 over mouse J774.2 cells; how it was run: as §5
J774.2 = test: Cytotoxicity against mouse J774.2 cells after 72 hrs by PI-staining based flow cytometric analysis; format: cell-based; settings: J774.2, 72 h
How it was run: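 J774.2 macrophages (ECACC 91051511, female BALB/c mouse tumour) treated 72 h with 100, 50, 25, 10 and 1 of compound. Propidium iodide then fluorescein diacetate each added for 10 min at 28 °C in the dark. Cells pelleted at 400g, washed in PBS and analysed by flow cytometry. Viability % vs control; IC50 by linear regression of Kc values.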

Leishmania braziliensis [23] = test: Antileishmanial activity against promastigote form of Leishmania braziliensis MHOM/BR/1975/M2904 assessed as electro-dense vesicles at IC25 concentration after 96 hrs by MET microscopic analysis; format: functional; settings: MHOM/BR/75/M2904
How it was run: (§8)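 Promastigotes at 5 × 10^5 cells/mL in MTL medium with compound at IC25 for 96 h. Ultrastructure examined by transmission electron microscopy against untreated control parasites.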

Leishmania braziliensis [24] = test: Antileishmanial activity against promastigote form of Leishmania braziliensis MHOM/BR/1975/M2904 assessed as mortality at IC25 concentration after 96 hrs by MET microscopic analysis; format: functional; settings: MHOM/BR/75/M2904; how it was run: as §8
Leishmania braziliensis [25] = test: Antileishmanial activity against promastigote form of Leishmania braziliensis MHOM/BR/1975/M2904 assessed as empty cytoplasmic at IC25 concentration after 96 hrs by MET microscopic analysis; format: functional; settings: MHOM/BR/75/M2904; how it was run: as §8
Leishmania braziliensis [26] = test: Antileishmanial activity against promastigote form of Leishmania braziliensis MHOM/BR/1975/M2904 assessed as cytoplasmic alterations at IC25 concentration after 96 hrs by MET microscopic analysis; format: functional; settings: MHOM/BR/75/M2904; how it was run: as §8
[27] = J774.2 cells, read-out: Ratio IC50
[28] = Leishmania infantum, MCAN/ES/2001/UCM-10, 72 h

Molecule: MEGLUMINE ANTIMONATE [listing 1 of 2 here]
Ratio IC50 [1]: 0.8
Ratio IC50 [2]: 0.5
Ratio IC50 [3]: 0.6
IC50 (Leishmania braziliensis [4]; j774.2): 19.7 µM
IC50 (Leishmania braziliensis [5]): 30.9 µM
Ratio IC50 [6]: 0.5
Ratio IC50 [7]: 0.5
Ratio IC50 [8]: 0.8
IC50 (Leishmania infantum [9]): 18 µM
IC50 (Leishmania infantum [10]): 31 µM
IC50 (Leishmania infantum [11]; j774.2): 30.8 µM

Molecule: MEGLUMINE ANTIMONATE [listing 2 of 2 here]
inhibition (Leishmania braziliensis [12]): 37%
inhibition (Leishmania braziliensis [13]): 22%
inhibition (Leishmania infantum [14]): 30%
inhibition (Leishmania infantum [15]): 24%

IC50 (Leishmania braziliensis [4]; Leishmania braziliensis, MHOM/BR/75/M2904, J774.2, 72 h): 19.1 µM
IC50 (Leishmania braziliensis [5]; Leishmania braziliensis, MHOM/BR/75/M2904, 72 h): 31.4 µM
IC50 (Leishmania braziliensis [19]): 15.5 µM
IC50 (Leishmania infantum [9]; [28]): 24.2 µM
IC50 (Leishmania infantum [10]; [28]): 29.8 µM
IC50 (Leishmania infantum [11]; Leishmania infantum, MCAN/ES/2001/UCM-10, J774.2, 72 h): 44.9 µM
Molecule: Br.NCCCNCCN1CCNCc2cccc(n2)CNCC1
Ratio [16]: 14
Ratio [17]: 14
Ratio [18]: 24
selectivity ratio [1, 27]: 11.5
selectivity ratio [2, 27]: 7
selectivity ratio [3, 27]: 14.2
Ratio [20]: 10
Ratio [21]: 15
Ratio [22]: 11
selectivity ratio [6, 27]: 4.9
selectivity ratio [7, 27]: 7.4
selectivity ratio [8, 27]: 9.1
IC50 (J774.2): 220 µM
Activity (Leishmania braziliensis [23]): Active
Activity (Leishmania braziliensis [24]): Active
Activity (Leishmania braziliensis [25]): Active
Activity (Leishmania braziliensis [26]): Active
